The record followed here is ChEMBL document CHEMBL1126624, “Design, synthesis, and pharmacology of 3-substituted sodium azulene-1-sulfonates and related compounds: non-prostanoid thromboxane A2 receptor antagonists” (J Med Chem, 1993).

Assay [1] is filed under the species Rattus norvegicus. The assay can be described thus: Inhibition of U-46619 (3x10E-8 M) induced contraction in rat thoracic aorta. The class given is functional, organism-based. In outline:
(§1)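 Aortic rings were held under 1.0 g resting tension and gassed with 95% O₂/5% CO₂. After 1 h equilibration, 3×10⁻⁸ M U-46619 was added; once tension stabilised, compound was added cumulatively. The concentration giving 50% relaxation of the maximal U-46619 tension was derived by regression. Values are mean ± SEM from three dose groups of four preparations.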

The nature of assay [2]: Selectivity index for the difference between the IC50 values in the aggregation and contraction assay. Type of assay: functional. In outline: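 Index compares IC₅₀ values from U-46619-induced rabbit aorta contraction with those from rabbit platelet-rich plasma aggregation. For aggregation, citrated carotid blood from male New Zealand rabbits (2.0–2.5 kg) gave PRP. PRP was pre-warmed 2 min at 37 °C, given compound for 2 min, then U-46619, with turbidimetric read-out. Each IC₅₀ is mean ± SEM by regression, from three dose groups of four preparations.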

The species named for assay [3] is Oryctolagus cuniculus. The assay can be described thus: Compound was tested for agonist activity on rabbit aorta. Type of assay: functional. An outline of the steps:
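Rabbit aortic strips were exposed to compound alone at 10⁻⁵ M to test for partial agonism. Tension is expressed relative to the response to 40 mM KCl, which is set at 100.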

For assay [4], the species on record is Homo sapiens. The assay can be described thus: Effect on TXB2 formation of human platelets. The class given is functional, organism-based. In outline:
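Washed human platelets were sonicated in 50 mM phosphate buffer (pH 7.4) with 1 mM EDTA. They were preincubated with compound and 1 mM GSH for 5 min at 37 °C, then given [1-¹⁴C]arachidonic acid for 5 min. Eicosanoids were extracted and separated by TLC, and TXB₂ radioactivity was counted. IC₅₀ was derived by regression.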

For assay [5], the species on record is Rattus norvegicus. The assay can be described thus: Compound was tested for the inhibition U-46619 (3 x10 E -8 M) induced contraction against in rat thoracic aorta. The class given is functional, organism-based. An outline of the steps: as §1
For assay [6], the species on record is Oryctolagus cuniculus. The assay can be described thus: Compound was tested for agonist activity on rabbit PRP. The class given is functional. In outline:
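Rabbit platelet-rich plasma was exposed to compound alone at 10⁻⁴ M to test for partial agonism. Response is expressed relative to the response to 0.1 μM U-46619, which is set at 100.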

The test system of assay [7] is Thromboxane A2 receptor (Oryctolagus cuniculus). The assay can be described thus: Selectivity index for the TXA2 t-receptor was the difference between the IC50 values in the aggregation and contraction assay.
The species named for assay [8] is Oryctolagus cuniculus. The assay can be described thus: Displacement of specific binding of [3H]SQ-29,548 to rabbit gel-filtered platelets. Type of assay: functional.
Where [9] appears, read: Rattus norvegicus, Thoracic aorta.

By IC50 is commonly meant the midpoint of a concentration-inhibition curve. High values mean a need for much substance, low ones inhibition by little substance. For `CCCc1cc(S(=O)(=O)NCCc2ccc(OCC(=O)O)cc2)c2ccc(C(C)C)ccc1-2`, the 50% inhibitory concentration (IC50) in assay [1] (setting [9]) was 50 µM.

Compound `CC(C)c1cccc2c(CCCNS(=O)(=O)c3ccccc3)cc(C(=O)O)c-2c1` yielded an IC50 in assay [1] (setting [9]) of 7.4 µM. Against the preceding compound, the IC50 is about 6.8-fold lower.

In turn, `CC(C)c1ccc2c(CCCNS(=O)(=O)c3ccccc3)cc(C(=O)O)c-2cc1` came in with an IC50 in assay [1] (setting [9]) of 4.8 µM.

Compound `Cc1cc(S(=O)(=O)NCCc2ccc(OCC(=O)O)cc2)c2cc(C(C)C)cccc1-2` came in with an IC50 in assay [1] (setting [9]) of 120 µM.

In turn, `CC(C)c1ccc2c(CCCCNS(=O)(=O)c3ccc(Cl)cc3)cc(C(=O)O)c-2cc1` showed an IC50 in assay [1] (setting [9]) of 0.0053 µM. The compound further displayed a Selectivity index in assay [2] greater than 667.

In turn, `O=C(O)c1cc(CCCCNS(=O)(=O)c2ccccc2)c2cccccc1-2` returned an IC50 in assay [1] (setting [9]) of 0.57 µM.

Compound `CC(C)c1ccc2c(CC/C=C/CCNS(=O)(=O)c3ccccc3)cc(C(=O)O)c-2cc1` (stereo in doubt; 39) came in with an IC50 in assay [1] of 0.052 µM.

`CC(C)c1cccc2c(CCCCCNS(=O)(=O)c3ccccc3)cc(C(=O)O)c-2c1` showed an IC50 in assay [1] (setting [9]) of 2.6 µM.

In assay [1] (setting [9]), `CCCCc1cc(S(=O)(=O)NCCc2ccc(OCC(=O)O)cc2)c2cc(C(C)C)cccc1-2` showed an IC50 of 32 µM.

For `CC(C)c1ccc2c(CCCCCNS(=O)(=O)c3ccccc3)cc(C(=O)O)c-2cc1`, the IC50 in assay [1] (setting [9]) stood at 0.12 µM.

Take `COc1ccc(S(=O)(=O)NCCCCc2cc(S(=O)(=O)[O-])c3ccc(C(C)C)ccc2-3)cc1.[Na+]`: the Agonist activity in assay [3] and in assay [6] was 0 throughout. The half-maximal inhibitory concentration (IC50) is greater than 100 µM in assay [4] and 0.0032 µM in assay [5]. Further, the Selectivity index in assay [7] is 660.

In turn, `CC(C)c1ccc2c(CCCCNS(=O)(=O)c3ccc(F)cc3)cc(C(=O)O)c-2cc1` gave an IC50 in assay [1] (setting [9]) of 1.1 µM.

With `CC(C)c1ccc2c(CCCCNS(=O)(=O)c3ccccc3)cc(C(=O)O)c-2cc1`, 0.07 µM corresponded to half-maximal inhibition in assay [1] (setting [9]) (IC50). Moreover, the Selectivity index in assay [2] is greater than 63.

On to `Cc1cc(S(=O)(=O)NCCc2ccc(OCC(=O)O)cc2)c2cccccc1-2`, for which the IC50 in assay [1] (setting [9]) came to 190 µM.

For the compound `CCc1cc(S(=O)(=O)NCCc2ccc(OCC(=O)O)cc2)c2cc(C(C)C)cccc1-2`, the IC50 in assay [1] (setting [9]) was 56 µM.

In assay [1] (setting [9]), `O=C(O)c1cc(CCNS(=O)(=O)c2ccccc2)c2cccccc1-2` registered an IC50 of 21 µM.

For the compound `COc1ccccc2c(S(=O)(=O)NCCc3ccc(OCC(=O)O)cc3)cc(C)c1-2`, the IC50 in assay [1] (setting [9]) came out at 190 µM. This IC50 lies about 9-fold higher than the previous one.

As for `CC(C)c1cc(S(=O)(=O)NCCc2ccc(OCC(=O)O)cc2)c2cccccc1-2`, the IC50 in assay [1] (setting [9]) stood at 160 µM.

`CC(C)c1ccc2c(C(C)C)cc(S(=O)(=O)NCCc3ccc(OCC(=O)O)cc3)c-2cc1`: the IC50 in assay [1] (setting [9]) amounted to 25 µM.

In assay [1] (setting [9]), `CC(C)c1ccc2c(CCCCNS(=O)(=O)c3ccccc3)cc(S(=O)(=O)[O-])c-2cc1.[Na+]` showed an IC50 of 0.017 µM. For the same compound, the Agonist activity in assay [3] and in assay [6] was 0 throughout. The compound further yielded a Selectivity index in assay [7] greater than 91.

In assay [1] (setting [9]), `CC(C)c1ccc2c(C(=O)O)cc(-c3cccc(CCNS(=O)(=O)c4ccccc4)c3)c-2cc1` had an IC50 of 0.14 µM.

For `CC(C)c1cccc2c(CCCCCCCNS(=O)(=O)c3ccccc3)cc(C(=O)O)c-2c1`, in assay [1] (setting [9]), it took 0.93 µM to reach half-maximal inhibition (IC50). Against the preceding compound, the IC50 is about 6.6-fold higher.

As to `CCCc1cc(S(=O)(=O)NCCc2ccc(OCC(=O)O)cc2)c2cc(C(C)C)cccc1-2`, the midpoint of inhibition in assay [1] (setting [9]), the IC50, lay at 45 µM.

`O=C(O)c1cc(CCCNS(=O)(=O)c2ccccc2)c2cccccc1-2` displayed an IC50 in assay [1] (setting [9]) of 4.8 µM. Against the preceding compound, the IC50 is about 9.4-fold lower.

In assay [1] (setting [9]), `CCCCc1cc(S(=O)(=O)NCCc2ccc(OCC(=O)O)cc2)c2cccccc1-2` displayed an IC50 of 55 µM.

Take `CCc1cc(S(=O)(=O)NCCc2ccc(OCC(=O)O)cc2)c2cccccc1-2`: it took 56 µM to reach half-maximal inhibition in assay [1] (setting [9]) (IC50).

In turn, `CCc1cc(S(=O)(=O)NCCc2ccc(OCC(=O)O)cc2)c2ccc(C(C)C)ccc1-2` had an IC50 in assay [1] (setting [9]) of 65 µM.

In assay [1] (setting [9]), `CC(C)c1ccc2c(CCCCNS(=O)(=O)c3cccc(C(F)(F)F)c3)cc(C(=O)O)c-2cc1` came in with a half-maximal inhibitory concentration (IC50) of 1.6 µM.

For `CC(C)c1ccc2c(CCCCNS(=O)(=O)c3ccc(Cl)cc3)cc(S(=O)(=O)[O-])c-2cc1.[Na+]`, the IC50 in assay [1] (setting [9]) is 0.0009 µM; in assay [4], greater than 100 µM; in assay [8] it was 0.014 µM. Also, the Agonist activity in assay [3] and in assay [6] was 0 throughout. The Selectivity index in assay [7] was found to be 378.

In assay [1] (setting [9]), `O=C(O)c1cc(CCCCCNS(=O)(=O)c2ccccc2)c2cccccc1-2` registered an IC50 of 0.84 µM.

The compound `CC(C)c1ccc2c(CCCCCCCNS(=O)(=O)c3ccccc3)cc(C(=O)O)c-2cc1` gave an IC50 in assay [1] (setting [9]) of 0.12 µM.

Take `CC(C)c1ccc2c(CCNS(=O)(=O)c3ccccc3)cc(C(=O)O)c-2cc1`: the IC50 in assay [1] (setting [9]) turned out to be 60 µM.

Compound `CC(C)c1ccc2c(CC/C=C/CCNS(=O)(=O)c3ccccc3)cc(C(=O)O)c-2cc1` (stereo in doubt; 40) displayed an IC50 in assay [1] of 0.46 µM.

Turning to `O=C(O)COc1ccc(CCNS(=O)(=O)c2ccccc2)cc1` [SULOTROBAN], in assay [1] (setting [9]), inhibition was half-maximal at 1.5 µM (IC50). In assay [2], this compound gave a Selectivity index of 5.

Turning to `Cc1cc(S(=O)(=O)NCCc2ccc(OCC(=O)O)cc2)c2ccc(C(C)C)ccc1-2`, in assay [1] (setting [9]), the midpoint of inhibition, the IC50, lay at 84 µM.

`CCCc1cc(S(=O)(=O)NCCc2ccc(OCC(=O)O)cc2)c2cccccc1-2` gave an IC50 in assay [1] (setting [9]) of 77 µM.

For `CC(C)c1cccc2c(CCCCCCNS(=O)(=O)c3ccccc3)cc(C(=O)O)c-2c1`, the IC50 in assay [1] (setting [9]) stood at 0.92 µM.

With `O=C(O)c1cc(CCCCCCCNS(=O)(=O)c2ccccc2)c2cccccc1-2`, the IC50 in assay [1] (setting [9]) stood at 0.018 µM.

Take `CCCCc1cc(S(=O)(=O)NCCc2ccc(OCC(=O)O)cc2)c2ccc(C(C)C)ccc1-2`: half-maximal inhibition in assay [1] (setting [9]) (IC50) was put at 19 µM.

Take `CC(C)c1ccc2c(/C=C/C(=O)O)cc(CCCCNS(=O)(=O)c3ccccc3)c-2cc1`: inhibition in assay [1] (setting [9]) was half-maximal at 21 µM (IC50).

As for `O=C(O)c1cc(CCCCCCCCNS(=O)(=O)c2ccccc2)c2cccccc1-2`, it took 0.038 µM to reach half-maximal inhibition in assay [1] (setting [9]) (IC50).

The compound `CC(C)c1cccc2c(CCNS(=O)(=O)c3ccccc3)cc(C(=O)O)c-2c1` displayed an IC50 in assay [1] (setting [9]) of 15 µM.

In assay [1] (setting [9]), `CC(C)c1cccc2c(CCCCNS(=O)(=O)c3ccccc3)cc(C(=O)O)c-2c1` gave an IC50 of 3.1 µM. This IC50 is about 4.8-fold lower than that of the compound before.

Regarding `COc1ccc(S(=O)(=O)NCCCCc2cc(C(=O)O)c3ccc(C(C)C)ccc2-3)cc1`, the IC50 in assay [1] (setting [9]) was 0.16 µM. Moreover, the Agonist activity in assay [3] and in assay [6] was 0 throughout. The compound also returned a Selectivity index in assay [7] greater than 233.

In turn, `CCc1cc(S(=O)(=O)NCCc2ccc(OCC(=O)O)cc2)c2ccccc(OC)c1-2` displayed a concentration for half-maximal inhibition (IC50) in assay [1] (setting [9]) of 110 µM.

As for `CC(C)c1ccc2c(CCCCNS(=O)(=O)c3ccccc3)cc(CC(=O)O)c-2cc1`, half-maximal inhibition in assay [1] (setting [9]) (IC50) was put at 0.3 µM.

As to `CCc1cc(S(=O)(=O)NCCc2ccc(OCC(=O)O)cc2)c2cc(C(C)C)ccc(OC)c1-2`, half-maximal inhibition in assay [1] (setting [9]) (IC50) was put at 120 µM.

Turning to `O=C(O)c1cc(CCCCCCNS(=O)(=O)c2ccccc2)c2cccccc1-2`, in assay [1] (setting [9]), the IC50 turned out to be 0.14 µM.
